Assay results reported in ChEMBL document CHEMBL4513216, “Probing the Open Global Health Chemical Diversity Library for Multistage-Active Starting Points for Next-Generation Antimalarials” (ACS Infect Dis, 2020).

Assay: Toxicity liver stage against HepG2, at 10uM
Assay type: cell-based
Parameters: test concentration 10 uM, cell line HepG2-A16-CD81EGFP
Settings: human, HepG2-A16-CD81EGFP cells; read-out: INHIBITION
Method in brief: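 Uninfected HepG2-A16-CD81EGFP cells, 3 × 10^3 per well, 1536-well, plated on prespotted compound at 10 μM final, parasite-free screening media added to match infected plates; puromycin 10 μM positive, DMSO 0.5% negative; run in parallel with 48 h PbLuc assay at 37 °C, 5% CO2; viability by CellTiter-Glo luminescence, normalized to controls.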

Compound	cytotoxicity at 10 µM [%]
O=C(c1ccc(N2CCCC2)nn1)N1CCc2ccccc21	2.6
O=S(=O)(NCC1(c2cccs2)CCOCC1)c1cccnc1	-3.51
Cc1cc(C(=O)NCC2Cn3nnc(C)c3CO2)no1 (configuration not stated)	-4.07
Cc1ccc(CN2CCC3(CC(C(=O)NCC4CC4)=NO3)C2)s1 (configuration not stated)	5.92
COc1cccc(C(=O)NCC(O)c2cccs2)c1 (configuration not stated)	-22.4
CC(=O)c1ccc(Nc2nc(N)nc3c2nc(C)n3C)cc1	-8.23
O=C(c1cc(-c2cccs2)cs1)N1CCOCC1	5.01
COc1ccc(-n2cc(CNC(=O)c3cc[nH]n3)nn2)cc1	-4.71
CC(C)(C)c1noc(CCC(=O)N2CCNC(=O)C2)n1	-4.96
CCN(CC(=O)NC)C(=O)c1csc(Cc2ccccc2)n1	-5.66
CC(C)(C)c1noc(CCCC(=O)N2CCNC(=O)CC2)n1	-7.49
CC(C)C1C(=O)NCCN1C(=O)CCCc1nc(C(C)(C)C)no1 (configuration not stated)	-3.53
Cc1nc(C(NS(=O)(=O)N(C)C)c2ccccc2F)no1 (configuration not stated)	-2.09
COc1cccc(-c2cc(NCc3nc(C)cs3)n(C)n2)c1	-0.717
COc1cc2c(nn1)CCN(Cc1nc(Cc3ccccc3)no1)C2	-2.09
O=C(NCCN1CCOCC1)NCc1ccc(-n2cccn2)cc1	-6.4
CCc1ncncc1C(=O)NCCNS(=O)(=O)c1ccccc1	-6.55
Cc1noc(C)c1C(=O)NCCN1CCN(S(C)(=O)=O)CC1	-12.4
O=C(NCCSC1CCCC1)c1ccc(F)cc1F	-3.16
O=C(NCC(O)COc1cccc(F)c1)c1ccoc1 (configuration not stated)	-2.56
OCCOc1ccc(NCc2cc(F)cc3cccnc23)cn1	-4.46
CCn1c(C)nnc1CN(C)C1CCN(Cc2c(C)noc2C)C1 (configuration not stated)	0.317
CC(C)c1nnc2n1CCN(Cc1csc(-c3cnn(C)c3)n1)C2	-2.17
COCCc1noc(-c2cc(Cl)c3c(c2)OCCCO3)n1	3.61

Compound	cytotoxicity at 10 µM [%]
CC(C)NC(=O)Nc1ccc(-c2nc(C(C)C)no2)cc1	-8.56
CC(C)c1noc(-c2ccc(NC(=O)NCC(O)C(C)C)cc2)n1 (configuration not stated)	-7.03
Cc1c(C(=O)NCCC(=O)N2CCCC2)oc2c(F)cccc12	5.87
CN(C(=O)Cc1ccc2c(c1)OCCO2)C1CCCC1	9.66
O=C1OC2(CCN(CC3CCCO3)CC2)CN1CCc1ccccc1 (configuration not stated)	-6.21
O=C1CCC(c2ccccc2)(c2ccccc2)CN1CCO	2.94
Cc1ncsc1CN1CC2(CCCC2)CC1=O	-0.369
COc1ccc2c(C)c(C(=O)NC3CCN(S(C)(=O)=O)CC3)oc2c1	8.55
CN(CC1Cc2ccccc2CN1C)C(=O)Cc1cccs1 (configuration not stated)	-0.661
Cc1ccnc(NCc2cn3c(C)csc3n2)n1	-5.66
CC(=O)N[C@H]1CCN(C(=O)c2cc(Cn3cnc4ccccc43)[nH]n2)C1	-1.91
CCn1c(N)nc2cc(C(=O)N3CC(c4ccccn4)C3)cnc21	-14.8
Fc1ccccc1CC1CCN(Cc2nccs2)CC1	-6.92
CC(C)Cc1cc(C(=O)NC(C)(CO)CO)n(C)n1	6.57
Cc1nnsc1CNC(=O)Nc1cccc(N2CCN(C)C2=O)c1	-3.97
O=C(NCc1ccc2nonc2c1)C1CCN(C(=O)C2CCC2)CC1	-8.61
Cc1c(C(=O)NC2CCCC2)nnn1-c1ccccc1	11.4
Cc1ccc([C@@H]2CN(C(=O)c3cccnn3)C[C@H]2NC(=O)C2CC2)cc1	-17.7
Cc1ccc(NC2CCN(C(=O)c3ccnc(N(C)C)c3)CC2)nn1	3.97
CN(C)S(=O)(=O)N(C)C(c1cccc(F)c1)c1ccccn1 (configuration not stated)	3.22
CCN(Cc1ccccc1)C(=O)CN1CCOC(Cn2cncn2)C1 (configuration not stated)	-6.31
NC(=O)CS(=O)(=O)Cc1cc(Cl)c2c(c1)OCCCO2	-0.463
CCCN1C[C@@H]2CC[C@H]1CN(C(=O)Cn1c(C)cc(C)nc1=O)C2	-4.57
